From ChEMBL document CHEMBL1131072, “Synthesis, physicochemical properties, and evaluation of N-substituted-2-alkyl-3-hydroxy-4(1H)-pyridinones” (J Med Chem, 1998)
One block for each molecule: values may come before it.

Experiments:
[1] = Partition coefficient (logD7.4); format: physicochemical; settings: octanol/water, pH 7.4
Procedure, shortened: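 Shake-flask used a 100:1 or 1:100 phase ratio, 1 h stirring, centrifugation, and aqueous absorbance, repeated at least four times. Fe complexes were made at 10:1 ligand:Fe (10^-3/10^-4 M) and read at 460 nm. Reported as mean ± SD.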

[2] = Potentiometric values of pKa2 and pKa3
[3] = Compound was determined for their EDTA competition value(log beta3) of affinity constants.; format: ADME
Procedure, shortened: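 Spectrophotometric competition against EDTA on an automated titration system. The iron(III) complex was prepared at 5:1 ligand:Fe molar ratio in 0.1 M MOPS, pH 7.4, then titrated with EDTA. Spectral data were fitted in COMPT1 to give log β3, accurate to ±0.02 log unit.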

[4] = test system: Rattus norvegicus; assay: The amount iron excretion in the bile duct-cannulated rats when iron chelator administered orally at dose 132 mg/kg; format: functional; settings: route oral
Procedure, shortened: (§1)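 Non-iron-overloaded male Fischer rats (200–240 g) with bile-duct cannulas in metabolic cages. Control bile/urine was collected for 3 h; chelator was then given subcutaneously or by gavage. Bile was collected in 3-h fractions over 24 h, plus 24-h urine. Iron was measured by bathophenanthroline colorimetry (TCA/HCl, 65 °C 4 h, A535) against iron standards after blank subtraction.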

[5] = Compound was tested for equilibrium constants (pKa2) of the (hydroxyalkyl)pyridinone corresponds to the 3-hydroxy function potentiometrically
[6] = test system: Rattus norvegicus; assay: The amount iron excretion in the bile duct-cannulated rats when iron chelator administered subcutaneously at dose 132 mg/kg; format: functional; settings: route subcutaneous; procedure, shortened: as §1
[7] = Compound was tested for equilibrium constants (pKa1) potentiometrically; format: physicochemical; settings: read-out: pKa1
Procedure, shortened: (§2)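 Potentiometric titration in 0.1 M KCl (25 mL), acidified with 0.2 M HCl and titrated with 0.2 M KOH in 0.01-mL increments. Run at 25 ± 0.5 °C under argon, with the electrode zero set by a blank titration (Gran's plot). Data were fitted with TITRFIT; pKa accuracy ±0.02 pH unit.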

[8] = Compound was tested for equilibrium constants (pKa2) of the (hydroxyalkyl)pyridinone corresponds to the 3-hydroxy function spectrophotometrically..
[9] = Compound was determined for their affinity constants(log K2) with Fe(III) complex.; format: ADME
Procedure, shortened: (§3)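 Stepwise constants K1, K2 and K3 came from simultaneous spectrophotometric/potentiometric pH titrations of ligand with iron(III). Parameters were obtained by global optimization over titrations at several ligand and iron(III) concentrations, using the Fe3+/L− stepwise model (FeL2+, FeL2+, FeL3).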

[10] = Compound was tested for equilibrium constants (pKa1) spectrophotometrically.; format: physicochemical; settings: read-out: pKa1
Procedure, shortened: (§4)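 The UV/vis spectrum was recorded alongside each potentiometric titration step: 0.1 M KCl, HCl-acidified, titrated with 0.2 M KOH at 25 ± 0.5 °C under argon. Spectral data were fitted with TITRFIT (modified NONLIN) to give pKa, accurate to ±0.02 pH unit.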

[11] = Compound was determined for their affinity constants(log K3) with Fe(III) complex.; format: ADME; procedure, shortened: as §3
[12] = Compound was determined for their affinity constants(log K1) with Fe(III) complex.; format: ADME
Procedure, shortened: (§5)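 Stepwise Fe(III) stability constants (K1, K2, K3) came from simultaneous spectrophotometric/potentiometric pH titrations of ligand with iron(III) at several ligand and Fe(III) concentrations. Parameters were fitted by global optimization, and spectra were followed across pH.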

[13] = Spectrophotometric values of pKa2 and pKa3
[14] = test system: Rattus norvegicus; assay: The amount iron excretion in the bile duct-cannulated rats when iron chelator administered orally at dose 122 mg/kg; format: functional; settings: route oral; procedure, shortened: as §1
[15] = test system: Rattus norvegicus; assay: The amount iron excretion in the bile duct-cannulated rats when iron chelator administered subcutaneously at dose 122 mg/kg; format: functional; settings: route subcutaneous; procedure, shortened: as §1
[16] = test system: Rattus norvegicus; assay: The amount iron excretion in the bile duct-cannulated rats when iron chelator administered subcutaneously at dose 100 mg/kg; format: functional; settings: route subcutaneous
Procedure, shortened: (§6)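 Male Fischer rats (200–240 g), non-iron-overloaded and bile duct-cannulated, were kept in metabolic cages. Control bile and urine were collected for 3 h, then compound was given (subcutaneously or by gavage). Bile was collected at 3-h intervals over 24 h, with urine pooled over 24 h. Buprenorphine was given for analgesia. Iron was read by bathophenanthroline colorimetry (535 nm) after acid digestion (65 °C, 4 h) against iron standards.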

[17] = Compound was determined for their affinity constants(log K2) with Fe(III) complex; format: ADME; procedure, shortened: as §5
[18] = test system: Rattus norvegicus; assay: The amount iron excretion in the bile duct-cannulated rats when iron chelator administered orally at dose 100 mg/kg; format: functional; settings: route oral; procedure, shortened: as §6
[19] = test system: Rattus norvegicus; assay: The dose of the iron chelator administered in the bile duct-cannulated rats.; format: functional; procedure, shortened: as §1
[20] = test system: Rattus norvegicus; assay: The amount iron excretion in the bile duct-cannulated rats when iron chelator administered subcutaneously.; format: functional; procedure, shortened: as §1
[21] = test system: Rattus norvegicus; assay: The amount iron excretion in the bile duct-cannulated rats when iron chelator administered orally.; format: functional; procedure, shortened: as §1
[22] = test system: Rattus norvegicus; assay: The amount iron excretion in the bile duct-cannulated rats when iron chelator administered orally at dose 142 mg/kg; format: functional; settings: route oral; procedure, shortened: as §1
[23] = test system: Rattus norvegicus; assay: The amount iron excretion in the bile duct-cannulated rats when iron chelator administered subcutaneously at dose 142 mg/kg; format: functional; settings: route subcutaneous; procedure, shortened: as §1
[24] = Compound was tested for equilibrium constants (pKa3) of the (carboxyalkyl) pyridinone corresponds to the […] function spectrophotometrically..; format: physicochemical; settings: read-out: pKa3; procedure, shortened: as §4
[25] = Compound was tested for equilibrium constants (pKa3) of the (carboxyalkyl) pyridinone corresponds to the […] function potentiometrically; format: physicochemical; settings: read-out: pKa3; procedure, shortened: as §2

Structure (SMILES): CCCCCCn1ccc(=O)c(O)c1C
logD [1]: 1.89

Structure (SMILES): CCc1c(O)c(=O)ccn1CCO
pKa [2]: 9.77
Log beta3 [3]: 36.8
Iron excretion [4]: 819 µg/kg
pKa [5]: 9.77
logD [1]: -0.66
Iron excretion [6]: 698 µg/kg
pKa [7]: 3.31
pKa [8]: 9.75
Log K2 [9]: 11.6
pKa [10]: 3.34
Log K3 [11]: 9.4
Log K1 [12]: 15.7
pKa [13]: 9.75

Structure (SMILES): COCC(C)n1ccc(=O)c(O)c1C (stereo unspecified)
logD [1]: -0.26

Structure (SMILES): CCc1nccc(O)c1O
logD [1]: 0.05

Structure (SMILES): Cc1c(O)c(=O)ccn1C(C)C
logD [1]: 0.05

Structure (SMILES): Cc1c(O)c(=O)ccn1CCC(=O)N(C)C
logD [1]: -1

Structure (SMILES): CCOCCCn1ccc(=O)c(O)c1C
logD [1]: 0.12

Structure (SMILES): Cc1c(O)c(=O)ccn1CCO
pKa [2]: 9.65
pKa [5]: 9.65
logD [1]: -1.1
pKa [7]: 3.44
pKa [8]: 9.72
Iron excretion [14]: 272 µg/kg
Iron excretion [15]: 353 µg/kg
pKa [10]: 3.43
pKa [13]: 9.72

Structure (SMILES): CCN(C)C(=O)CCn1ccc(=O)c(O)c1C
logD [1]: -0.66

Structure (SMILES): CCc1c(O)c(=O)ccn1C
logD [1]: -0.21

Structure (SMILES): Cc1c(O)c(=O)ccn1C [DEFERIPRONE]
logD [1]: -0.77
Iron excretion [16]: 292 µg/kg
Log K3 [11]: 9.8
Log K1 [12]: 14.9
pKa [13]: 9.64
Log K2 [17]: 12.2
Iron excretion [18]: 351 µg/kg

Structure (SMILES): Cc1c(O)c(=O)ccn1CCC(=O)NC(C)C
logD [1]: -0.47

Structure (SMILES): Cc1nccc(O)c1O
logD [1]: -0.5

Structure (SMILES): Cc1c(O)c(=O)ccn1CCN
logD [1]: -1.55

Structure (SMILES): Cc1c(O)c(=O)ccn1CC(O)CO (stereo unspecified)
Dose [19]: 143 mg/kg
Iron excretion [20]: 142 µg/kg
Iron excretion [21]: 104 µg/kg

Structure (SMILES): C=CCn1ccc(=O)c(O)c1C
logD [1]: 0.03

Structure (SMILES): Cc1c(O)c(=O)ccn1CC(C)C
logD [1]: 0.65

Structure (SMILES): CCc1c(O)c(=O)ccn1CCCCO
logD [1]: -0.28

Structure (SMILES): CCCn1ccc(=O)c(O)c1CC
logD [1]: 0.7

Structure (SMILES): CCc1c(O)c(=O)ccn1CC
logD [1]: 0.23

Structure (SMILES): Cc1c(O)c(=O)ccn1C(CO)CO
logD [1]: -1.7

Structure (SMILES): CNC(=O)CCn1ccc(=O)c(O)c1C
logD [1]: -1.15

Structure (SMILES): Cc1c(O)c(=O)ccn1CC(C)(C)O
logD [1]: -0.77

Structure (SMILES): CCc1c(O)c(=O)ccn1CCCC(=O)O
pKa [2]: 9.89
pKa [24]: 9.99
logD [1]: -1.38
pKa [7]: 3.21
pKa [10]: 3.42
pKa [13]: 9.99
pKa [25]: 9.89

Structure (SMILES): CCNC(=O)CCn1ccc(=O)c(O)c1C
logD [1]: -0.82

Structure (SMILES): CCc1c(O)c(=O)ccn1CCC(=O)O
pKa [2]: 9.89
Log beta3 [3]: 37
pKa [24]: 9.91
logD [1]: -1.6
pKa [7]: 3.12
Log K2 [9]: 11.4
pKa [10]: 3.22
Log K3 [11]: 7.9
Log K1 [12]: 16.6
pKa [13]: 9.91
pKa [25]: 9.89

Structure (SMILES): COCCn1ccc(=O)c(O)c1C
logD [1]: -0.41

Structure (SMILES): Cc1c(O)c(=O)ccn1CCC(=O)O
pKa [2]: 9.49
pKa [24]: 9.51
logD [1]: -2.92
pKa [7]: 3.1
pKa [10]: 3.19
pKa [13]: 9.51
pKa [25]: 9.49

Structure (SMILES): CCN(CC)C(=O)CCn1ccc(=O)c(O)c1C
logD [1]: -0.36

Structure (SMILES): CCCCn1ccc(=O)c(O)c1C
logD [1]: 0.7

Structure (SMILES): CCOC(=O)CCn1ccc(=O)c(O)c1C
logD [1]: -0.24

Structure (SMILES): CCc1c(O)c(=O)ccn1CCOC
logD [1]: 0.04

Structure (SMILES): CCCCn1ccc(=O)c(O)c1CC
logD [1]: 1.22

Now from value to molecule, other results behind:

logD [1]: -1.08
Structure (SMILES): CNC(=O)CCCn1ccc(=O)c(O)c1C

logD [1]: -0.31
Structure (SMILES): CCn1ccc(=O)c(O)c1C

logD [1]: -0.77
Structure (SMILES): COC(=O)CCn1ccc(=O)c(O)c1C

logD [1]: -0.4
Structure (SMILES): CCCNC(=O)CCn1ccc(=O)c(O)c1C

logD [1]: -0.46
Structure (SMILES): COC(Cn1ccc(=O)c(O)c1C)OC

logD [1]: 0.72
Structure (SMILES): CCOCCCn1ccc(=O)c(O)c1CC

logD [1]: 1.24
Structure (SMILES): CCCCCn1ccc(=O)c(O)c1C

logD [1]: 0.73
Structure (SMILES): CCc1c(O)c(=O)ccn1C(C)C

logD [1]: -2.75
Structure (SMILES): Cc1c(O)c(=O)ccn1CCCC(=O)O

logD [1]: 0.21
Structure (SMILES): CCOC(Cn1ccc(=O)c(O)c1C)OCC

logD [1]: -0.32
Structure (SMILES): CCc1c(O)c(=O)ccn1CCCO
Iron excretion [22]: 265 µg/kg
Iron excretion [23]: 634 µg/kg

logD [1]: 0.47
Structure (SMILES): C=CCn1ccc(=O)c(O)c1CC

logD [1]: -0.75
Structure (SMILES): Cc1c(O)c(=O)ccn1CCCCO

Structure (SMILES): Cc1c(O)c(=O)ccn1CCCO
Iron excretion [4]: 414 µg/kg
Iron excretion [6]: 383 µg/kg
